Measured values as given in ChEMBL document CHEMBL3286162, “Synthesis and anticancer activity of novel quinoline-docetaxel analogues” (Bioorg Med Chem Lett, 2014).

Experiments:
HeLa [1] = test: Antiproliferative against human HeLa cells after 72 hrs by MTT assay; assay type: functional, cell-based
How it was run: (§1)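 MTT cytotoxicity assay with 72 h continuous exposure of cells to test compounds, run alongside docetaxel as positive control. The panel comprised four parental human cancer lines (HeLa, A549, A2780, MCF-7) and two drug-resistant sublines (A2780-MDR, MCF-7-MDR).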

A549 [2] = test: Antiproliferative against human A549 cells after 72 hrs by MTT assay; assay type: functional, cell-based; conditions: A549, 72 h; how it was run: as §1
A2780 [3] = test: Antiproliferative against human A2780 cells after 72 hrs by MTT assay; assay type: functional, cell-based; conditions: A2780, 72 h; how it was run: as §1
A2780 [4] = test: Antiproliferative against multidrug-resistant human A2780 cells after 72 hrs by MTT assay; assay type: functional, cell-based; conditions: A2780, 72 h; how it was run: as §1
MCF7 [5] = test: Antiproliferative against human MCF7 cells after 72 hrs by MTT assay; assay type: functional, cell-based; conditions: MCF7, 72 h; how it was run: as §1
MCF7 [6] = test: Antiproliferative against multidrug-resistant human MCF7 cells after 72 hrs by MTT assay; assay type: functional, cell-based; conditions: MCF7, 72 h; how it was run: as §1
MCF7 [7] = test: Ratio of docetaxel IC50 to compound IC50 for human MCF7 cells after 72 hrs by MTT assay; assay type: functional
MCF7 [8] = test: Ratio of docetaxel IC50 to compound IC50 for multidrug-resistant human MCF7 cells after 72 hrs by MTT assay; assay type: functional
A549 [9] = test: Ratio of docetaxel IC50 to compound IC50 for human A549 cells after 72 hrs by MTT assay; assay type: functional
A2780 [10] = test: Ratio of docetaxel IC50 to compound IC50 for human A2780 cells after 72 hrs by MTT assay; assay type: functional
HeLa [11] = test: Ratio of docetaxel IC50 to compound IC50 for human HeLa cells after 72 hrs by MTT assay; assay type: functional

SMILES	IC50 (HeLa [1])	IC50 (A549 [2])	IC50 (A2780 [3])	IC50 (A2780 [4])	IC50 (MCF7 [5])	IC50 (MCF7 [6])	Ratio IC50 (MCF7 [7])	Ratio IC50 (MCF7 [8])	Ratio IC50 (A549 [9])	Ratio IC50 (A2780 [10])	Ratio IC50 (HeLa [11])
CC(=O)O[C@@]12CO[C@@H]1C[C@H](O)[C@@]1(C)C(=O)[C@H](O)C3=C(C)[C@@H](OC(=O)[C@H](OC(=O)c4ccc5ccccc5n4)[C@@H](NC(=O)OC(C)(C)C)c4ccccc4)C[C@@](O)([C@@H](OC(=O)c4ccccc4)[C@H]21)C3(C)C	30.7 nM	38.2 nM	35 nM	33.2 nM	26.4 nM	9.3 nM					
CC(=O)O[C@@]12CO[C@@H]1C[C@H](O)[C@@]1(C)C(=O)[C@H](O)C3=C(C)[C@@H](OC(=O)[C@H](OC(=O)c4cnc5ccccc5c4)[C@@H](NC(=O)OC(C)(C)C)c4ccccc4)C[C@@](O)([C@@H](OC(=O)c4ccccc4)[C@H]21)C3(C)C	41 nM	41.2 nM	44.8 nM	34.9 nM	17.8 nM	36.3 nM	2				
CC(=O)O[C@@]12CO[C@@H]1C[C@H](O)[C@@]1(C)C(=O)[C@H](O)C3=C(C)[C@@H](OC(=O)[C@H](OC(=O)c4ccc5ncccc5c4)[C@@H](NC(=O)OC(C)(C)C)c4ccccc4)C[C@@](O)([C@@H](OC(=O)c4ccccc4)[C@H]21)C3(C)C	34.6 nM	38.8 nM	23.1 nM	30.2 nM	30.7 nM	8.8 nM		20			
CC(=O)O[C@@]12CO[C@@H]1C[C@H](O)[C@@]1(C)C(=O)[C@H](O)C3=C(C)[C@@H](OC(=O)[C@H](OC(=O)c4nccc5ccccc45)[C@@H](NC(=O)OC(C)(C)C)c4ccccc4)C[C@@](O)([C@@H](OC(=O)c4ccccc4)[C@H]21)C3(C)C	33.2 nM	28.1 nM	49.3 nM	12.2 nM	16.8 nM	17.8 nM					
COc1cc(C(=O)O[C@@H](C(=O)O[C@H]2C[C@@]3(O)[C@@H](OC(=O)c4ccccc4)[C@@H]4[C@]5(OC(C)=O)CO[C@@H]5C[C@H](O)[C@@]4(C)C(=O)[C@H](O)C(=C2C)C3(C)C)[C@@H](NC(=O)OC(C)(C)C)c2ccccc2)nc2ccccc12	39 nM	33.4 nM	32.9 nM	43.9 nM	12.8 nM	25.6 nM	2				
CC(=O)O[C@@]12CO[C@@H]1C[C@H](O)[C@@]1(C)C(=O)[C@H](O)C3=C(C)[C@@H](OC(=O)[C@H](OC(=O)c4cn(C5CC5)c5cc(Cl)c(F)cc5c4=O)[C@@H](NC(=O)OC(C)(C)C)c4ccccc4)C[C@@](O)([C@@H](OC(=O)c4ccccc4)[C@H]21)C3(C)C	32.6 nM	38.5 nM	45.3 nM	29.7 nM	42 nM	21.2 nM					
CC(=O)O[C@H]1C(=O)[C@@]2(C)[C@H]([C@H](OC(=O)c3ccccc3)[C@]3(O)C[C@H](OC(=O)[C@H](OC(=O)c4cnc5ccccc5c4)[C@@H](NC(=O)OC(C)(C)C)c4ccccc4)C(C)=C1C3(C)C)[C@]1(OC(C)=O)CO[C@@H]1C[C@@H]2O	36.3 nM	41 nM	34.2 nM	29 nM	43.3 nM	37.8 nM					
CC(=O)O[C@H]1C(=O)[C@@]2(C)[C@H]([C@H](OC(=O)c3ccccc3)[C@]3(O)C[C@H](OC(=O)[C@H](OC(=O)c4nccc5ccccc45)[C@@H](NC(=O)OC(C)(C)C)c4ccccc4)C(C)=C1C3(C)C)[C@]1(OC(C)=O)CO[C@@H]1C[C@@H]2O	41.2 nM	35.3 nM	16.9 nM	18.6 nM	26.6 nM	45.9 nM				2	
COc1cc(C(=O)O[C@@H](C(=O)O[C@H]2C[C@@]3(O)[C@@H](OC(=O)c4ccccc4)[C@@H]4[C@]5(OC(C)=O)CO[C@@H]5C[C@H](O)[C@@]4(C)C(=O)[C@H](OC(C)=O)C(=C2C)C3(C)C)[C@@H](NC(=O)OC(C)(C)C)c2ccccc2)nc2ccccc12	34.9 nM	32.3 nM	30.1 nM	21.3 nM	47.6 nM	18.2 nM					
CC(=O)O[C@@]12CO[C@@H]1C[C@H](O)[C@@]1(C)C(=O)[C@H](O)C3=C(C)[C@@H](OC(=O)[C@H](O)[C@@H](NC(=O)OC(C)(C)C)c4ccccc4)C[C@@](O)([C@@H](OC(=O)c4ccccc4)[C@H]21)C3(C)C [DOCETAXEL]	50.1 nM	35.2 nM	33 nM	126 nM	38.5 nM	180 nM					

Compounds with a lower IC50 (HeLa [1]), results first:

IC50 (HeLa [1])	IC50 (A549 [2])	IC50 (A2780 [3])	IC50 (A2780 [4])	IC50 (MCF7 [5])	IC50 (MCF7 [6])	SMILES	Ratio IC50 (MCF7 [7])	Ratio IC50 (MCF7 [8])	Ratio IC50 (A549 [9])	Ratio IC50 (A2780 [10])	Ratio IC50 (HeLa [11])
19.3 nM	16 nM	41.6 nM	32.5 nM	39.8 nM	28.4 nM	CC(=O)O[C@@]12CO[C@@H]1C[C@H](O)[C@@]1(C)C(=O)[C@H](O)C3=C(C)[C@@H](OC(=O)[C@H](OC(=O)c4cc(-c5ccccc5)nc5ccccc45)[C@@H](NC(=O)OC(C)(C)C)c4ccccc4)C[C@@](O)([C@@H](OC(=O)c4ccccc4)[C@H]21)C3(C)C			2		
19.9 nM	27.1 nM	45.7 nM	29.8 nM	37.3 nM	24.1 nM	CC(=O)O[C@H]1C(=O)[C@@]2(C)[C@H]([C@H](OC(=O)c3ccccc3)[C@]3(O)C[C@H](OC(=O)[C@H](OC(=O)c4ccc5ccccc5n4)[C@@H](NC(=O)OC(C)(C)C)c4ccccc4)C(C)=C1C3(C)C)[C@]1(OC(C)=O)CO[C@@H]1C[C@@H]2O					
18.5 nM	28.4 nM	16.3 nM	35.1 nM	29.8 nM	35.7 nM	CC(=O)O[C@H]1C(=O)[C@@]2(C)[C@H]([C@H](OC(=O)c3ccccc3)[C@]3(O)C[C@H](OC(=O)[C@H](OC(=O)c4ccc5ncccc5c4)[C@@H](NC(=O)OC(C)(C)C)c4ccccc4)C(C)=C1C3(C)C)[C@]1(OC(C)=O)CO[C@@H]1C[C@@H]2O				2	
11.8 nM	42.5 nM	28.2 nM	49.8 nM	31.4 nM	18.3 nM	CC(=O)O[C@H]1C(=O)[C@@]2(C)[C@H]([C@H](OC(=O)c3ccccc3)[C@]3(O)C[C@H](OC(=O)[C@H](OC(=O)c4cc(-c5ccccc5)nc5ccccc45)[C@@H](NC(=O)OC(C)(C)C)c4ccccc4)C(C)=C1C3(C)C)[C@]1(OC(C)=O)CO[C@@H]1C[C@@H]2O					5
25.3 nM	28.8 nM	39.8 nM	34.5 nM	30.2 nM	38.9 nM	CC(=O)O[C@H]1C(=O)[C@@]2(C)[C@H]([C@H](OC(=O)c3ccccc3)[C@]3(O)C[C@H](OC(=O)[C@H](OC(=O)c4cn(C5CC5)c5cc(Cl)c(F)cc5c4=O)[C@@H](NC(=O)OC(C)(C)C)c4ccccc4)C(C)=C1C3(C)C)[C@]1(OC(C)=O)CO[C@@H]1C[C@@H]2O					
